How the values were obtained:
Homo sapiens [1] = species: Homo sapiens; assay: Inhibition of c-TAK (unknown origin) at 30 uM by microfluidic mobility shift assay relative to control
Summary of the method: (§1)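 Single-point screen against a 24-kinase panel in a commercial microfluidic assay format. Compounds were tested at 30 µM, with ATP at approximately the Km,[ATP] of each enzyme. H-89 was included on each assay plate as an internal control.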

[2] = system: T1, Receptor-type tyrosine-protein kinase FLT3 (Homo sapiens), P36888 [D835Y]; assay: Inhibition of FLT3 D835Y mutant (unknown origin) at 30 uM by microfluidic mobility shift assay relative to control
T1 sequence (whole entry): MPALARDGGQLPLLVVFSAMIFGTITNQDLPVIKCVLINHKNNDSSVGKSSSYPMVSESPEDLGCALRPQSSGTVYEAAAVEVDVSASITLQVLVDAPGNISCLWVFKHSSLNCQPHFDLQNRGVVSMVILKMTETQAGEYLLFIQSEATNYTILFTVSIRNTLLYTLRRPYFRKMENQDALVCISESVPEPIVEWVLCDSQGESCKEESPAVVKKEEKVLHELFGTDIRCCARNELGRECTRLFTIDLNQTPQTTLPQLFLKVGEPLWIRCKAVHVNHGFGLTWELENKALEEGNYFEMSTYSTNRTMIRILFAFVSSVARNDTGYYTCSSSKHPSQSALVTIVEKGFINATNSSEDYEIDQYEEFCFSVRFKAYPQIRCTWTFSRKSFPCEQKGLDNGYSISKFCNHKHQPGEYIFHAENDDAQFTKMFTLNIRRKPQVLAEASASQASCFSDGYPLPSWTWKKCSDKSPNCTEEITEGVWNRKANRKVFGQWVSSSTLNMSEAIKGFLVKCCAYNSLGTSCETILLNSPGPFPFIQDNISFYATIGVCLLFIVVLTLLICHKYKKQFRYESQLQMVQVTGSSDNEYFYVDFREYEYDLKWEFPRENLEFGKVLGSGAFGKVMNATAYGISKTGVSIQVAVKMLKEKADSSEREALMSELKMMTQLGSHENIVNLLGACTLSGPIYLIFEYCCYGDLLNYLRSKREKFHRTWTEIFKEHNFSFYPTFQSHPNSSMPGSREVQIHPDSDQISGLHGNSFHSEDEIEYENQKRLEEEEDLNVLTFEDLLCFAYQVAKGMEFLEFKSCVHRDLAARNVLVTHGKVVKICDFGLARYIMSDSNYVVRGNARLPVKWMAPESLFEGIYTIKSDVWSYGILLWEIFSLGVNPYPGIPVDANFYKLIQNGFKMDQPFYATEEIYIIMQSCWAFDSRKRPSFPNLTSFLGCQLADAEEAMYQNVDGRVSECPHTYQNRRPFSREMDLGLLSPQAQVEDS
Summary of the method: (§2)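 Single-point screen at 30 µM test compound across a 24-kinase panel in a microfluidic assay format. ATP was set near each enzyme's Km,[ATP]. […] The pan-AGC inhibitor H-89 served as an internal control on every assay plate.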

Homo sapiens [3] = species: Homo sapiens; assay: Inhibition of DCAMK (unknown origin) at 30 uM by microfluidic mobility shift assay relative to control; summary of the method: as §2
[4] = biological target: Mitogen-activated protein kinase kinase kinase kinase 4 (Homo sapiens) (UniProt O95819); assay: Inhibition of HGK (unknown origin) at 30 uM by microfluidic mobility shift assay relative to control; summary of the method: as §2
Chain of Mitogen-activated protein kinase kinase kinase kinase 4 (Homo sapiens) (O95819 2-1239 limits assumed): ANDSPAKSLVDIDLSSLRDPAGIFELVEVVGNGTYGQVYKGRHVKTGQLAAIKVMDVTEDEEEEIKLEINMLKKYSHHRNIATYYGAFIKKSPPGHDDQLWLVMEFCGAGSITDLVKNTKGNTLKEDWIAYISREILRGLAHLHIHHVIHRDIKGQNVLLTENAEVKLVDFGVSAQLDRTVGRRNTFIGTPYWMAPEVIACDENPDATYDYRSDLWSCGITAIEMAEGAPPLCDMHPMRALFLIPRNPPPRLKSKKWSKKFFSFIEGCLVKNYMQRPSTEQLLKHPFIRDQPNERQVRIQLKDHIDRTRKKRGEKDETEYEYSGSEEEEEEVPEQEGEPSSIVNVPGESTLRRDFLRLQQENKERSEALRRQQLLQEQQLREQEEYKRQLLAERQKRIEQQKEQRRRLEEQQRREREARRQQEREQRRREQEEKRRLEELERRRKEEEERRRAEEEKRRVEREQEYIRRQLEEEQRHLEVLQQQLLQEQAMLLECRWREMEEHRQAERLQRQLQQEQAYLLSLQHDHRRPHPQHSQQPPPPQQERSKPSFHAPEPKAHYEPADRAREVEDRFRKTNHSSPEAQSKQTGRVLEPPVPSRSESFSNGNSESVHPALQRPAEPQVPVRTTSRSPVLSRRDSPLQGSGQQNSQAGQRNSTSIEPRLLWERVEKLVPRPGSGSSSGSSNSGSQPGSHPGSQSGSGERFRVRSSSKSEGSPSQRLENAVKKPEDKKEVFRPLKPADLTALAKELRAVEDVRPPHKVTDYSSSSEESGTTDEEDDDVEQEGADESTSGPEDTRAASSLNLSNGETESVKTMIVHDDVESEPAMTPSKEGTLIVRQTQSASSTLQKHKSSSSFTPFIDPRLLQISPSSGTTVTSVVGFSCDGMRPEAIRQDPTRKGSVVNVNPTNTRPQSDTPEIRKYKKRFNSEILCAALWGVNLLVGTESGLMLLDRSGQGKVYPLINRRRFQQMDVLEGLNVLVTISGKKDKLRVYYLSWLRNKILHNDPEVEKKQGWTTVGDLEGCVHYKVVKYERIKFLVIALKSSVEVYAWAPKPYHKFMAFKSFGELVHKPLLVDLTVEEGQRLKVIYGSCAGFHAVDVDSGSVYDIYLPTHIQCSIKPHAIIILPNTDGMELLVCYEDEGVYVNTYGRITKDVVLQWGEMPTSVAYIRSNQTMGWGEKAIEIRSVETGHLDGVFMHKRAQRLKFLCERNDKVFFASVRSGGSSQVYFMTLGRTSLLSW

[5] = biological target: Tyrosine-protein kinase BTK (Homo sapiens) (UniProt Q06187); assay: Inhibition of BTK (unknown origin) at 30 uM by microfluidic mobility shift assay relative to control; summary of the method: as §2
Chain of Tyrosine-protein kinase BTK (Homo sapiens) (Q06187 whole entry): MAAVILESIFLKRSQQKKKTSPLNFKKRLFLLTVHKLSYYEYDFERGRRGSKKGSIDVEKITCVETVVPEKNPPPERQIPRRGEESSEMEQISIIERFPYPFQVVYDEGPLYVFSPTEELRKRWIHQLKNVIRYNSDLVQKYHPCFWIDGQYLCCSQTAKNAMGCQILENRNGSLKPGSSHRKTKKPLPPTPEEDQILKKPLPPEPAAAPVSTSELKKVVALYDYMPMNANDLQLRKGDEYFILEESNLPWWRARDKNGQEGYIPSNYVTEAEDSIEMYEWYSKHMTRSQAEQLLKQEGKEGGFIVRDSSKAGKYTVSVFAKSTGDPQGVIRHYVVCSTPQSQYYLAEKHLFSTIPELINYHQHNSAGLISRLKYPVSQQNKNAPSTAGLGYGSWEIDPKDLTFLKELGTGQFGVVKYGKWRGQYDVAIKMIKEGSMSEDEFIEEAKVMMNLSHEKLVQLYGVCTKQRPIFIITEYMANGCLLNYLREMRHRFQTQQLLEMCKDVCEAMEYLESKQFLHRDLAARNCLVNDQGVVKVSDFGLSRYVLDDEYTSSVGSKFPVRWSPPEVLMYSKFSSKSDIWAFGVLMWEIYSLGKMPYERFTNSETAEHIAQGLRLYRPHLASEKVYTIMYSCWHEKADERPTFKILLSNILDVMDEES

[6] = biological target: T2, Inhibitor of nuclear factor kappa-B kinase subunit beta (Homo sapiens) (UniProt O14920); assay: Inhibition of IKKbeta (unknown origin) at 30 uM by microfluidic mobility shift assay relative to control; summary of the method: as §2
T2 sequence (whole entry): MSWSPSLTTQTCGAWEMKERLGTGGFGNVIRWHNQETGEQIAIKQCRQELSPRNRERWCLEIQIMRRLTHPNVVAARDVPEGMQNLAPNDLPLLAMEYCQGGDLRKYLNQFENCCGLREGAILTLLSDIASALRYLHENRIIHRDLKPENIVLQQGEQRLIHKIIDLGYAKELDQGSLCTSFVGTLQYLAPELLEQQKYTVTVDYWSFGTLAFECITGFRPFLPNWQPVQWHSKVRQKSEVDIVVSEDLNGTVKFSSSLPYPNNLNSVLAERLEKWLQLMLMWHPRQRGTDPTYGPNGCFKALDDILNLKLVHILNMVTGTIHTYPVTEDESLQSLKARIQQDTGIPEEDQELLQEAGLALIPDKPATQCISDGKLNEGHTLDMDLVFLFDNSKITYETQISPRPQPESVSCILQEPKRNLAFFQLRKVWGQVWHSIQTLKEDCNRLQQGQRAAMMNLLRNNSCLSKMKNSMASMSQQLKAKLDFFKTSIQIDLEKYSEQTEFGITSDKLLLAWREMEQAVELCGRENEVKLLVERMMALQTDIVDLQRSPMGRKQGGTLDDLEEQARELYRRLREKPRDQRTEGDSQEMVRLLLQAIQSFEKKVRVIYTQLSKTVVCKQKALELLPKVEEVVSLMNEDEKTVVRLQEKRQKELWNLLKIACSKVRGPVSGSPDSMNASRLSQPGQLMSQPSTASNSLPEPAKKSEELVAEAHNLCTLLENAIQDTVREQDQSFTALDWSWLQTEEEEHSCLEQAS

[7] = biological target: Serine/threonine-protein kinase pim-2 (Homo sapiens) (UniProt Q9P1W9); assay: Inhibition of PIM2 (unknown origin) at 30 uM by microfluidic mobility shift assay relative to control; summary of the method: as §2
Chain of Serine/threonine-protein kinase pim-2 (Homo sapiens) (Q9P1W9 whole entry, looked up): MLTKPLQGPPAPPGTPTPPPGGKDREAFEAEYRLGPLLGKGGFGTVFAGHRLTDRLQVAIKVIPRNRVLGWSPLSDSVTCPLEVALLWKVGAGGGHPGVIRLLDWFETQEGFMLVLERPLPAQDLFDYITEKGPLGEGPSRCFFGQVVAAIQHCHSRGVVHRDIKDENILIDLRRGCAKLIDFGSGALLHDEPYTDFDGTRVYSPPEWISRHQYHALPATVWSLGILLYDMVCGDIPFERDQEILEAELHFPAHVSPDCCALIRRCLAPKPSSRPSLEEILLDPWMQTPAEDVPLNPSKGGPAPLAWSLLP

[8] = biological target: Tyrosine-protein kinase Fer (Homo sapiens) (UniProt P16591); assay: Inhibition of FER (unknown origin) at 30 uM by microfluidic mobility shift assay relative to control; summary of the method: as §2
Chain of Tyrosine-protein kinase Fer (Homo sapiens) (P16591 whole entry, looked up): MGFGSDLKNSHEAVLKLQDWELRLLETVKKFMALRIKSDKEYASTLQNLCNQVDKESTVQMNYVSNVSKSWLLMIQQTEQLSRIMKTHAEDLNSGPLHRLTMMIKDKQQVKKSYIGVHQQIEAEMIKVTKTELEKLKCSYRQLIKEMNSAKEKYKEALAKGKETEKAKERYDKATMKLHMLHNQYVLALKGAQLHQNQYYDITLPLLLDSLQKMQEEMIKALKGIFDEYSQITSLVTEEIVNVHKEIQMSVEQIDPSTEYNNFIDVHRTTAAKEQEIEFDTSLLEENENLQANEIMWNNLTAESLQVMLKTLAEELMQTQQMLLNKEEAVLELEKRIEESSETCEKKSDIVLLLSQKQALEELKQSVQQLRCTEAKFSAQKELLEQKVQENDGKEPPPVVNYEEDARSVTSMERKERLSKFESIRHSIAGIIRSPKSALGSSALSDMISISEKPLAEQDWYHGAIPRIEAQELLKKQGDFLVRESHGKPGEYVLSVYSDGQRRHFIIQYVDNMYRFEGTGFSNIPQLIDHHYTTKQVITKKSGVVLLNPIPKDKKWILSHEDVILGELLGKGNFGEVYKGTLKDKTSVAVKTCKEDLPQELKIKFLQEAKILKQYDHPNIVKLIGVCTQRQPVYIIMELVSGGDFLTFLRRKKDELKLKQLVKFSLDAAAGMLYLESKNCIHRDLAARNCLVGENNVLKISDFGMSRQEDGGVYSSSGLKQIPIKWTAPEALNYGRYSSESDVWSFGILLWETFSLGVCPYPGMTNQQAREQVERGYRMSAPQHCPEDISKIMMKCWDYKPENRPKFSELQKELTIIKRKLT

[9] = biological target: T3, Serine/threonine-protein kinase Sgk3 (Homo sapiens) (UniProt Q96BR1); assay: Inhibition of SGK3 (unknown origin) at 30 uM by microfluidic mobility shift assay relative to control; summary of the method: as §1
T3 sequence (whole entry): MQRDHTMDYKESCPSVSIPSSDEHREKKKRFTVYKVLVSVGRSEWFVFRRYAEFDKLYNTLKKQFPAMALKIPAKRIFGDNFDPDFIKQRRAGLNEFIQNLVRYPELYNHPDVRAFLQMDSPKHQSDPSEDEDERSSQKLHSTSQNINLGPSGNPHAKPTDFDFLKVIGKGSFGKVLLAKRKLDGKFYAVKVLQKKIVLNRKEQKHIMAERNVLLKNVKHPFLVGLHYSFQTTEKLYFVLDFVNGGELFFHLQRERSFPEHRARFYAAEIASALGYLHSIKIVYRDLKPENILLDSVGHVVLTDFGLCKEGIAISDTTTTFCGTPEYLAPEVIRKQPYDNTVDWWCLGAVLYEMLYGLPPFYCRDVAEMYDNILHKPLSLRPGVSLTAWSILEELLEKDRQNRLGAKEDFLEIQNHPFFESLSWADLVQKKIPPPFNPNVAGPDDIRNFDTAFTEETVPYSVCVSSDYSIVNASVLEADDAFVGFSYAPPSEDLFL

| Compound | inhibition (Homo sapiens [1]) [%] | inhibition [2] [%] | inhibition (Homo sapiens [3]) [%] | inhibition [4] [%] | inhibition [5] [%] | inhibition [6] [%] | inhibition [7] [%] | inhibition [8] [%] | inhibition [9] [%] |
| --- | --- | --- | --- | --- | --- | --- | --- | --- | --- |
| c1ccc(CC2CCC3(CCN(c4ncnc5[nH]cnc45)CC3)NC2)cc1 (racemic) | 21 | 56 | 13 | 5 | 0 | 83 | 13 | 10 | 27 |
| c1ccc(CC2CCNC3(CCN(c4ncnc5[nH]cnc45)CC3)C2)cc1 (racemic) | 55 | 22 | 20 | 2 | 11 | 95 | 21 | 2 | 94 |
| c1ccc(C2CCNC3(CCN(c4ncnc5[nH]cnc45)CC3)C2)cc1 (racemic) | 47 | 45 | 17 | 7 | 0 | 100 | 4 | 12 | 95 |

Reference: ChEMBL document CHEMBL2417369, “Synthesis and evaluation of heteroaryl substituted diazaspirocycles as scaffolds to probe the ATP-binding site of protein kinases” (Bioorg Med Chem, 2013)
